Measured values published in ChEMBL document CHEMBL3421570, “Combinatorial Libraries As a Tool for the Discovery of Novel, Broad-Spectrum Antibacterial Agents Targeting the ESKAPE Pathogens” (J Med Chem, 2015).
Values after ≈ are worked out from the molar mass of the structure shown. Active and inactive are the calls of the source. No cut-off for these calls is given here.

Legend:
Klebsiella pneumoniae [1] = test: Antimicrobial activity against Klebsiella pneumoniae assessed as inhibition of microbial growth at 45 uM after 24 hrs; format: functional, organism-based
Outline: (§1)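 Broth microdilution single-concentration read: overnight cultures diluted 1:1000, compound in DMF (≤2.0%) added, 37°C for 24 h, growth inhibition scored visually by lack of turbidity; triplicate. Gram-positives grown in TSB, Gram-negatives in LB.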

Pseudomonas aeruginosa [2] = test: Bactericidal activity against Pseudomonas aeruginosa after 24 hrs; format: functional
[3] = Selectivity index, ratio of IC50 for human A549 cells to MIC for Klebsiella pneumoniae
Acinetobacter baumannii [4] = test: Ratio of MIC for Acinetobacter baumannii measured after 8 cycle passage to MIC for wild type Acinetobacter baumannii; format: functional
[5] = Induction of hemolysis in human RBC at 10 uM incubated for 15 mins; format: cell-based, Erythrocyte; settings: red blood cells, read-out: Activity
Outline: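 Human RBCs from whole blood, resuspended 20% v/v in HA buffer (NaCl, CaCl2), compound 10 μM, 15 min at 37°C. Centrifuged 5,500 g for 1 min, supernatant OD543 read. Percent hemolysis against DMF vehicle (0%) and 1.0% Triton X-100 (100%); triplicate.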

[6] = Selectivity index, ratio of IC50 for human A549 cells to MIC for Staphylococcus aureus
Enterobacter cloacae [7] = test: Antimicrobial activity against Enterobacter cloacae assessed as inhibition of microbial growth after 24 hrs; format: functional
Outline: (§2)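 Broth microdilution against multidrug-resistant clinical ESKAPE isolates. Overnight cultures (TSB for Gram-positives, LB for Gram-negatives) diluted 1:1000 in fresh medium, compound in DMF (≤2.0% DMF) added at decreasing concentrations, 37°C.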

Acinetobacter baumannii [8] = test: Bactericidal activity against Acinetobacter baumannii after 24 hrs; format: functional
[9] = Cytotoxicity against human A549 cells assessed as cell viability recovery up to 100 uM after 48 hrs by MTT assay; format: cell-based; settings: read-out: Activity
Outline: (§3)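 A549 cells grown in F-12K with L-glutamine, 10% FBS, 1% penicillin-streptomycin, seeded at 1.0 × 10^5 ml−1, allowed to adhere 24 h (37°C, 5% CO2), then exposed to compound in 45% w/v (2-hydroxypropyl)-β-cyclodextrin vehicle for 48 h. MTT 4 h, formazan solubilized in DMSO, absorbance 540 nm. Percent recovery versus vehicle-only; IC50 derived; at least three independent experiments.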

Staphylococcus aureus [10] = test: Antibiofilm activity against Staphylococcus aureus incubated for 24 hrs followed by biofilm resuspension in PBS and measured after 24 hrs; format: functional
Outline: (§4)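 Biofilms grown 24 h in 96-well plates from overnight cultures standardized to OD600 0.5 in fresh medium (human serum only for S. aureus; TSB for Gram-positives, LB for Gram-negatives). Medium then replaced with fresh medium containing a concentration range above and below MIC, 37°C overnight. After 24 h biofilm resuspended in PBS, serially diluted, plated in duplicate, CFU counted after 24 h at 37°C. Activity relative to untreated; three technical replicates; MBEC50 reported.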

Staphylococcus aureus [11] = test: Effect on bacterial density of methicillin-resistant Staphylococcus aureus at MIC measured over 2 hrs period by time kill assay; format: functional, organism-based
Staphylococcus aureus [12] = test: Ratio of MIC for Staphylococcus aureus measured after 8 cycle passage to MIC for wild type Staphylococcus aureus; format: functional
Acinetobacter baumannii [13] = test: Antimicrobial activity against Acinetobacter baumannii assessed as inhibition of microbial growth after 24 hrs; format: functional; outline: as §2
Pseudomonas aeruginosa [14] = test: Induction of spontaneous mutation in Pseudomonas aeruginosa at 2 to 10 MIC; format: functional, organism-based; settings: 2 to 10 x MIC
Staphylococcus aureus [15] = test: Antimicrobial activity against Staphylococcus aureus USA300 strain FPR3757 infected in mouse model of lethal peritonitis assessed as mouse survival at 2 uM, im dosed 1 hr post infection and measured after 5 days post infection; format: functional, organism-based
Outline: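 Mice, six per group, infected i.p. with 1 × 10^8 CFU ml−1 S. aureus USA300 FPR3757 in PBS with 5% mucin. Compound given i.m. at 2 μM 1 h later; vehicle 45% w/v (2-hydroxypropyl)-β-cyclodextrin in water i.v.; vancomycin i.v. as control. Monitored twice daily for 5 days, pre-moribund animals euthanized. Survival compared by log-rank test.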

Klebsiella pneumoniae [16] = test: Bactericidal activity against Klebsiella pneumoniae after 24 hrs; format: functional
Enterococcus faecium [17] = test: Antimicrobial activity against Enterococcus faecium assessed as inhibition of microbial growth after 24 hrs; format: functional; outline: as §2
Klebsiella pneumoniae [18] = test: Antibiofilm activity against Klebsiella pneumoniae incubated for 24 hrs followed by biofilm resuspension in PBS and measured after 24 hrs; format: functional; outline: as §4
Staphylococcus aureus [19] = test: Bactericidal activity against methicillin-resistant Staphylococcus aureus assessed as cell survival recovery at MIC measured after drug wash out after 120 mins by time kill assay; format: functional
Outline: (§5)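 MRSA from stationary phase was regrown 3 h in TSB and seeded at OD600 0.5. […] After 120 min, cells were centrifuged and washed, serially diluted and plated for CFU. Percent recovery is relative to no-drug controls.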

[20] = Selectivity index, ratio of IC50 for human A549 cells to MIC for Pseudomonas aeruginosa
Enterobacter cloacae [21] = test: Induction of spontaneous mutation in Enterobacter cloacae at 2 to 10 MIC; format: functional, organism-based
Pseudomonas aeruginosa [22] = test: Antimicrobial activity against Pseudomonas aeruginosa assessed as inhibition of microbial growth after 24 hrs; format: functional; outline: as §2
A549 = test: Cytotoxicity against human A549 cells after 48 hrs by MTT assay; format: cell-based; settings: A549, 48 h; outline: as §3
Enterococcus faecium [23] = test: Antimicrobial activity against Enterococcus faecium assessed as inhibition of microbial growth at 45 uM after 24 hrs; format: functional, organism-based; outline: as §1
Enterobacter cloacae [24] = test: Antibiofilm activity against Enterobacter cloacae incubated for 24 hrs followed by biofilm resuspension in PBS and measured after 24 hrs; format: functional; outline: as §4
Klebsiella pneumoniae [25] = test: Ratio of MIC for Klebsiella pneumoniae measured after 8 cycle passage to MIC for wild type Klebsiella pneumoniae; format: functional
Staphylococcus aureus [26] = test: Induction of spontaneous mutation in Staphylococcus aureus at 2 to 10 MIC; format: functional, organism-based
[27] = Selectivity index, ratio of IC50 for human A549 cells to MIC for Enterococcus faecium
Acinetobacter baumannii [28] = test: Antibiofilm activity against Acinetobacter baumannii incubated for 24 hrs followed by biofilm resuspension in PBS and measured after 24 hrs; format: functional; outline: as §4
Enterobacter cloacae [29] = test: Bactericidal activity against Enterobacter cloacae after 24 hrs; format: functional
Staphylococcus aureus [30] = test: Antimicrobial activity against Staphylococcus aureus assessed as inhibition of microbial growth after 24 hrs; format: functional; outline: as §2
Enterobacter cloacae [31] = test: Ratio of MIC for Enterobacter cloacae measured after 8 cycle passage to MIC for wild type Enterobacter cloacae; format: functional
Enterococcus faecium [32] = test: Bactericidal activity against Enterococcus faecium after 24 hrs; format: functional
Enterobacter cloacae [33] = test: Antimicrobial activity against Enterobacter cloacae assessed as inhibition of microbial growth at 45 uM after 24 hrs; format: functional, organism-based; outline: as §1
Enterococcus faecium [34] = test: Induction of spontaneous mutation in Enterococcus faecium at 2 to 10 MIC; format: functional, organism-based
Enterococcus faecium [35] = test: Antibiofilm activity against Enterococcus faecium incubated for 24 hrs followed by biofilm resuspension in PBS and measured after 24 hrs; format: functional; outline: as §4
Klebsiella pneumoniae [36] = test: Induction of spontaneous mutation in Klebsiella pneumoniae at 2 to 10 MIC; format: functional, organism-based
[37] = Selectivity index, ratio of IC50 for human A549 cells to MIC for Enterobacter cloacae
[38] = Selectivity index, ratio of IC50 for human A549 cells to MIC for Acinetobacter baumannii
Acinetobacter baumannii [39] = test: Induction of spontaneous mutation in Acinetobacter baumannii at 2 to 10 MIC; format: functional, organism-based
[40] = Cytotoxicity against human A549 cells assessed as cell viability recovery at 225 uM after 48 hrs by MTT assay; format: cell-based; settings: read-out: Activity; outline: as §3
Acinetobacter baumannii [41] = test: Antimicrobial activity against Acinetobacter baumannii assessed as inhibition of microbial growth at 45 uM after 24 hrs; format: functional, organism-based; outline: as §1
Pseudomonas aeruginosa [42] = test: Antibiofilm activity against Pseudomonas aeruginosa incubated for 24 hrs followed by biofilm resuspension in PBS and measured after 24 hrs; format: functional; outline: as §4
Staphylococcus aureus [43] = test: Bactericidal activity against methicillin-resistant Staphylococcus aureus at MIC measured after drug wash out after 120 mins by time kill assay; format: functional; outline: as §5
Staphylococcus aureus [44] = test: Antimicrobial activity against Staphylococcus aureus assessed as inhibition of microbial growth at 45 uM after 24 hrs; format: functional, organism-based; outline: as §1
Pseudomonas aeruginosa [45] = test: Antimicrobial activity against Pseudomonas aeruginosa assessed as inhibition of microbial growth at 45 uM after 24 hrs; format: functional, organism-based; outline: as §1
Klebsiella pneumoniae [46] = test: Antimicrobial activity against Klebsiella pneumoniae assessed as inhibition of microbial growth after 24 hrs; format: functional; outline: as §2
Pseudomonas aeruginosa [47] = test: Antimicrobial activity against Pseudomonas aeruginosa assessed as inhibition of microbial growth at 100 uM after 24 hrs; format: functional, organism-based; outline: as §1

Compound: CCCC[C@H]1CN(CCCC[C@H]2CNC(=N)N2CCc2cccc(C(F)(F)F)c2)C(=N)N1CCCCC1CCCCC1
- growth inhibition (GI) (Klebsiella pneumoniae [1]): Active
- MBC90 (Pseudomonas aeruginosa [2]): 2.3 µM (≈ 1.36 µg/mL)
- Selectivity Index [3]: 82
- Ratio (Acinetobacter baumannii [4]): <=8
- hemolysis at 0.25 h, 10 µM [5]: 0.34%
- Selectivity Index [6]: 82
- MIC (Enterobacter cloacae [7]): 1.5 µM
- MBC90 (Acinetobacter baumannii [8]): 2.8 µM (≈ 1.65 µg/mL)
- viability at 48 h [9]: > 65%
- MBEC50 (Staphylococcus aureus [10]): 2.2 µM
- Activity (Staphylococcus aureus [11]): inactive
- Ratio (Staphylococcus aureus [12]): 2
- MIC (Acinetobacter baumannii [13]): 1.5 µM
- Activity (Pseudomonas aeruginosa [14]): inactive
- Activity (Staphylococcus aureus [15]): Active
- MBC90 (Klebsiella pneumoniae [16]): 4 µM (≈ 2.36 µg/mL)
- MIC (Enterococcus faecium [17]): 1.5 µM
- MBEC50 (Klebsiella pneumoniae [18]): 4.7 µM
- Survival (Staphylococcus aureus [19]): 0.2%
- Selectivity Index [20]: 82
- Activity (Enterobacter cloacae [21]): inactive
- MIC (Pseudomonas aeruginosa [22]): 1.5 µM
- IC50 (A549): 125 µM
- growth inhibition (GI) (Enterococcus faecium [23]): Active
- MBEC50 (Enterobacter cloacae [24]): 13 µM
- Ratio (Klebsiella pneumoniae [25]): <=8
- Activity (Staphylococcus aureus [26]): inactive
- Selectivity Index [27]: 82
- MBEC50 (Acinetobacter baumannii [28]): 16 µM
- MBC90 (Enterobacter cloacae [29]): 4.1 µM (≈ 2.42 µg/mL)
- MIC (Staphylococcus aureus [30]): 1.5 µM
- Ratio (Enterobacter cloacae [31]): <=8
- MBC90 (Enterococcus faecium [32]): 1.7 µM (≈ 1 µg/mL)
- growth inhibition (GI) (Enterobacter cloacae [33]): Active
- Activity (Enterococcus faecium [34]): inactive
- MBEC50 (Enterococcus faecium [35]): 29 µM
- Activity (Klebsiella pneumoniae [36]): inactive
- Selectivity Index [37]: 82
- Selectivity Index [38]: 82
- Activity (Acinetobacter baumannii [39]): inactive
- viability at 48 h, 225 µM [40]: > 50%
- growth inhibition (GI) (Acinetobacter baumannii [41]): Active
- MBEC50 (Pseudomonas aeruginosa [42]): 31 µM
- fold change (FC) (Staphylococcus aureus [43]): 2.5
- growth inhibition (GI) (Staphylococcus aureus [44]): Active
- growth inhibition (GI) (Pseudomonas aeruginosa [45]): Active
- MIC (Klebsiella pneumoniae [46]): 1.5 µM

Compound: COC(=O)[C@H]1[C@H]2C[C@@H]3c4[nH]c5cc(OC)ccc5c4CCN3C[C@H]2C[C@@H](OC(=O)c2cc(OC)c(OC)c(OC)c2)[C@@H]1OC
- growth inhibition (GI) (Pseudomonas aeruginosa [47]): inactive
